Xi reactivation = activators of inactive X chromosome reactivation, primary screen, imaging, XiGFP fibroblasts, GFP high-content imaging, set 2 | activation, % at 7.58 µM | XiGFP mouse fibroblasts, % GFP-positive cells imaging, 3 d; cells co-treated with 5-aza-dC sensitizer; scaled so ellipticine positive control = 100% | 360,000 tested, 0.055% active | AID 743238, 2013;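 active = mean normalized replicate activation at least 10% and every replicate at or above 10%; inconclusive = only one of the two criteria met; inactive = mean below 10% and not all replicates reach 10%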;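 also: 0% = median of on-plate neutral control wells and 100% = ellipticine 6 µM median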
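assay system = SV40-immortalized XiGFP fibroblast cells, line 68-5-11 | buffer or medium = DMEM plus 5-aza-dC sensitizer | doses = single-point pinned compound dosing | times = 3-day compound exposure, then 15 min fixation at room temperature | benchmarks = positive control ellipticine, 6 µM final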
esBAF inh = Bmi1 luciferase reporter increase in mESCs, primary screen, esBAF inhibitor project, mouse ES cells, Bmi1 luciferase knock-in, single point; 24 h; 100% = twice the neutral-well signal; 350,000 tested, 2% active; reporter increase, % at 12.5 µM; AID 602393, 2012; in the data active = activation above about 40%; inconclusive = no clear call, values can overlap the other calls;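 also: 0% = median of the plate's neutral control wells and 100% = double that signal; a rise in the Bmi1 reporter signal indicates esBAF inhibition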
CASP6 VEID inh = human caspase-6 inhibitors, primary screen, biochemical, VEID-R110 fluorescence, single point, set 2. 350,000 tested, 0.53% active. AID 686996, 2013. purified caspase-6, Z-VEID-R110 cleavage fluorescence. inhibition, % at 12.5 µM. P55212;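 active = mean inhibition across replicates at least about 35%, with every replicate also reaching that limit, limit read from the data; inconclusive = only one of the two criteria met; inactive = neither criterion met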;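 also: 0% = median of neutral control wells and 100% = no fluorescence left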
NSD2 HMT inh = NSD2 histone methyltransferase inhibitors, primary screen, biochemical, AlphaScreen, single concentration, set 2; inhibition, % at 12.5 µM; 310,000 tested, 0.54% active; NSD2 peptide methylation, 120 min; Histone-lysine N-methyltransferase NSD2 (Homo sapiens), O96028; in the data active = inhibition above about 50%
MITF TRPM1 HTS = activators of MITF-driven TRPM1 promoter reporter, primary screen, cell-based, SK-MEL-5, luciferase, single point. SK-MEL-5 TRPM1-promoter luciferase, 24 h; % of positive control, neutral wells = 0. activation, % at 12.5 µM. 300,000 tested, 0.75% active;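 active = mean activation of at least 80% with every replicate also reaching 80%; inconclusive = mean reaches 80% but some replicate falls short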;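 also: 0% = neutral control wells and 100% = parthenolide positive control wells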
Wnt bcat act = Wnt/beta-catenin pathway activators, primary screen, cell-based, plate reader, single point; activation, % at 9.35 µM; 300,000 tested, 1.2% active; Wnt/beta-catenin reporter cell assay, activator; in the data active = activation above about 30%, passing the limit was not always enough; inconclusive = no clear call, values can overlap the other calls;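 also: 0% = neutral control wells and 100% = positive control wells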
Numbers without * were called inactive; ? = inconclusive; nt = no result shown. The list is not random: actives were taken first. Their share in the collection is about 3%.

SMILES | Xi reactivation | esBAF inh | CASP6 VEID inh | NSD2 HMT inh | MITF TRPM1 HTS | Wnt bcat act
CCCCN(CC)CCNC(=O)Cn1cc2c(n1)-c1c(oc(C(=O)N3CCCC3)c1C)CC2 | 0 | -5 | -30 | 18 | 15 | 1
CC(C)Oc1ccc2c(=O)c(-c3ccccc3)coc2c1 | 0 | 35 | 0 | nt | 78 | 56*
COc1cccc(-c2ncc3ccccn23)c1 | nt | 52* | nt | 1 | 57 | 4
Oc1ccc(Br)cc1C=Nc1ccc2c3c(cccc13)CC2 | 105* | nt | -1 | -1 | -15 | -4
N/C(=N\OC(=O)Cc1cccs1)c1ccccc1 | nt | 72* | nt | -1 | nt | nt
Fc1ccc(-n2nnc(-c3cccnc3Cl)n2)cc1 | 0 | -2 | -5 | nt | 65 | 17
Cc1c(O)ccc(/C(Cc2ccc3ccccc3n2)=N\O)c1O | nt | 45* | nt | 1 | nt | 36*
O=C1c2ccccc2C(=O)C1(CO)c1ccc(OC(F)F)cc1 | 0 | -1 | -1 | 8 | 19 | -2
Cc1ccccc1Nc1nc(N)nc(COC(=O)c2ccccc2)n1 | 0 | nt | nt | -5 | 83* | nt
O=C(NNC(=S)Nc1ccccc1)c1cccc(Br)c1 | nt | 47* | nt | 6 | 11 | nt
CCCNC(=O)Nc1ccc2c(c1)OC[C@@H](C)N(C(C)=O)C[C@@H](C)[C@H](OC)CN(C)C2=O | 0 | nt | 2 | nt | nt | nt
COc1ccccc1OCc1ccc(C(=O)NCc2cccnc2)o1 | nt | -10 | nt | -45 | 7 | -5
O=C(O)c1cccc(S(=O)(=O)NNc2ccccc2C(F)(F)F)c1 | nt | -1 | 40* | -2 | 2 | -2
CC(C)(C)c1ccc(-c2nc(-c3ccncc3)no2)cc1 | nt | -26 | 4 | -7 | 2 | -3
CC(=O)Nc1ccc(N/C=C/C(=O)c2ccc(Br)cc2)cc1 | nt | 34 | nt | -2 | 47 | nt
CN(C(=O)C1CCC(=O)N(Cc2cccc(F)c2)C1)C1CCCCC1 (stereo not drawn) | 0 | 97* | -3 | -2 | 98* | 44*
CN(C)C(=O)C[C@@H]1CC[C@H]2[C@@H](COC[C@@H](O)CN2CC2CCCCC2)O1 | 0 | -5 | -1 | nt | nt | nt
Cc1noc(C)c1S(=O)(=O)Nc1ccc2c(c1)C(=O)N([C@H](C)CO)C[C@H](C)[C@@H](CN(C)S(=O)(=O)c1cccs1)O2 | 0 | nt | 0 | nt | nt | nt
CC1CCc2sc(C(=O)NCC3CCCO3)cc2C1 (stereo not drawn) | 1 | 20 | 0 | -2 | 101* | 40*
COc1ccc2c3c([nH]c2c1)[C@@H](CO)N(Cc1nccs1)CC31CN(C(=O)C2CCC2)C1 | 0 | nt | 2 | nt | nt | nt
C[C@H](CO)N1C[C@H](C)[C@H](CN(C)Cc2ccncc2)Oc2ncc(C#CCC3CCCC3)cc2C1=O | 0 | 5 | -3 | nt | nt | nt
O=C1C(=O)c2c(C(=O)c3ccccc3)coc2-c2ccccc21 | nt | 67* | 1 | 0 | 29 | 27
COc1ccccc1-n1c(CNC(=O)c2ccc(S(=O)(=O)N3CCCCC3)cc2)n[nH]c1=S | 0 | -1 | 40* | 1 | 3 | 0
O=C1C(C=NCc2ccccn2)=C(O)c2ccccc21 | nt | 73* | 7 | nt | 50 | -2
O=C(NCCc1ccc(F)cc1)c1cccs1 | nt | 65* | nt | -4 | 29 | 11
SMILES | Xi reactivation | esBAF inh | CASP6 VEID inh | NSD2 HMT inh | MITF TRPM1 HTS | Wnt bcat act
Cc1ccc(C(=O)N/C(=C/c2ccc(-c3ccc([N+](=O)[O-])cc3)o2)C(=O)NCCCN(C)C)cc1 | 62* | nt | -6 | 5 | nt | 7
CCCNC(=O)Nc1ccc2c(c1)C(=O)N(C)C[C@@H](OC)[C@H](C)CN(S(C)(=O)=O)[C@H](C)CO2 | 0 | nt | -8 | nt | nt | nt
C[C@@H]1CN([C@H](C)CO)C(=O)c2cc(NC(=O)NC3CCCCC3)ccc2O[C@@H](C)CCCCO[C@@H]1CN(C)C(=O)CCC(F)(F)F | 0 | 1 | -1 | nt | nt | nt
O=C(OCc1ccccc1)N1CCC2CC1c1ccc(N3CCOCC3)cc12 (stereo not drawn) | 0 | 47* | 0 | nt | nt | -1
COC(=O)c1ccc(CN2C(=O)NC3(CCC(C)CC3)C2=O)o1 (stereo not drawn) | nt | 2 | nt | 0 | nt | -1
O=C(NCc1cccs1)c1cc(-c2ccc(O)cc2)on1 | 0 | ? | -3 | 8 | 58 | 37*
COc1ccc2c3c(n(C)c2c1)[C@H](CO)N(C(=O)Nc1ccc(F)cc1)CC31CN(Cc2cccc(F)c2)C1 | 0 | nt | nt | nt | nt | nt

High-throughput results as filed in PubChem.
